Reference: ChEMBL document CHEMBL1782030, “Polyethylene glycol-based homologated ligands for nicotinic acetylcholine receptors” (Bioorg Med Chem, 2008)

Assay: Displacement of [3H]epibatidine from nAChR in rat cerebral cortex
Assay type: tissue-based
How it was run: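 Rat cerebral cortex membranes used as receptor source; competition binding against the radioligand [3H]epibatidine. Ki values given as mean ± SEM of three experiments, each run in triplicate.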

Compound | Ki [µM]
CN1CCC[C@H]1COc1cncc(C#CCO)c1 | 0.0031
COC(=O)NCC[N+](C)(C)C | 14
COCCOC(=O)NCC[N+](C)(C)C | 54
COCCOCCOC(=O)NCC[N+](C)(C)C | 32
COCCOCCOCCOC(=O)NCC[N+](C)(C)C | 70
COCCOCCOCCOCCOC(=O)NCC[N+](C)(C)C | 150
COCCOCCOCCOCCOCCOC(=O)NCC[N+](C)(C)C | 190
COCCOCCOCCOCCOCCOCCOC(=O)NCC[N+](C)(C)C | 30
COC(=O)N1CC[N+](C)(C)CC1 | 0.67
COCCOC(=O)N1CC[N+](C)(C)CC1 | 3
COCCOCCOC(=O)N1CC[N+](C)(C)CC1 | 8.2
COCCOCCOCCOC(=O)N1CC[N+](C)(C)CC1 | 48
COCCOCCOCCOCCOC(=O)N1CC[N+](C)(C)CC1 | 26
COCCOCCOCCOCCOCCOC(=O)N1CC[N+](C)(C)CC1 | 38
COCCOCCOCCOCCOCCOCCOC(=O)N1CC[N+](C)(C)CC1 | 19
COCC#Cc1cncc(OC[C@@H]2CCCN2C)c1 | 0.0047
COCCOCC#Cc1cncc(OC[C@@H]2CCCN2C)c1 | 0.015
COCCOCCOCC#Cc1cncc(OC[C@@H]2CCCN2C)c1 | 0.0075
COCCOCCOCCOCC#Cc1cncc(OC[C@@H]2CCCN2C)c1 | 0.015
COCCOCCOCCOCCOCC#Cc1cncc(OC[C@@H]2CCCN2C)c1 | 0.03
COCCOCCOCCOCCOCCOCC#Cc1cncc(OC[C@@H]2CCCN2C)c1 | 0.04
COCCOCCOCCOCCOCCOCCOCC#Cc1cncc(OC[C@@H]2CCCN2C)c1 | 0.063
CC(=O)N1CC[N+](C)(C)CC1 [ACETYLDIMETHYLPIPERAZINIUM IODIDE] | 3.6
